ChEMBL document CHEMBL2157975 (Bioorg Med Chem Lett, 2012)

Legend:
[1] = Drug degradation in aqueous acetonitrile solution assessed as ester bond hydrolysis; assay type: physicochemical; conditions: buffer
[2] = target: T1, Type-1 angiotensin II receptor (Homo sapiens, UniProt P30556); assay: Inhibition of AT1 receptor
T1 sequence (P30556 whole entry): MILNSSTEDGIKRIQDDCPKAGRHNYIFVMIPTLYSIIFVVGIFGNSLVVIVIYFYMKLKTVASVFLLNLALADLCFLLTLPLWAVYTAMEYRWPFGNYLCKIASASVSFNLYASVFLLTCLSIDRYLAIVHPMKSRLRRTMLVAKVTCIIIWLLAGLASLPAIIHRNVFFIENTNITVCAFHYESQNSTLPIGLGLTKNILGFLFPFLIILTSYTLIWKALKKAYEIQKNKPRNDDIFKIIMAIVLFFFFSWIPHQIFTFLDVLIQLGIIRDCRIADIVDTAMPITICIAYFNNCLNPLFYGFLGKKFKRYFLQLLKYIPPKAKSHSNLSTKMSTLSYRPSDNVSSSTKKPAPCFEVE

[3] = Selectivity ratio of IC50 for AT1 receptor to IC50 for APJ receptor (unknown receptor)
Apelin receptor = target: T2, Apelin receptor (Homo sapiens, UniProt P35414); assay: Antagonist activity at APJ receptor expressed in CHOK1 cells assessed as inhibition of apelin13-induced beta-arrestin recruitment after 90 mins by luminescence assay; assay type: functional, cell-based, CHO-K1
T2 sequence (P35414 whole entry): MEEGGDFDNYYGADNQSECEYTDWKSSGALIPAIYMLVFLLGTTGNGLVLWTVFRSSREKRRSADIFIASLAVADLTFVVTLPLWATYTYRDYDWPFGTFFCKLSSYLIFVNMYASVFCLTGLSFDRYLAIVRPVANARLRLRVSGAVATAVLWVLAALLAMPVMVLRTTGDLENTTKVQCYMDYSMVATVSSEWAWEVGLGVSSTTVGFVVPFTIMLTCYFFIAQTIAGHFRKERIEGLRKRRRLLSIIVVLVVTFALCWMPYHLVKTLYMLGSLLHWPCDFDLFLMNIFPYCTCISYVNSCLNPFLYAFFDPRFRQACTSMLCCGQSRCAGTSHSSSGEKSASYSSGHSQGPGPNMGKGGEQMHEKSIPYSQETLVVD

[4] = Binding affinity to benzodiazepinone receptor at 10 uM
Plasma = assay: Plasma protein binding in mouse; assay type: ADME, cell-free
[5] = target: T3, Apelin receptor (Homo sapiens) (UniProt P35414); assay: Antagonist activity at APJ receptor assessed as inhibition of apelin13-induced cAMP accumulation; assay type: functional
T3 sequence (whole entry): T2 sequence (P35414 whole entry)

[6] = Metabolic stability in plasma; assay type: ADME, cell-free
Hepatocyte = assay: Cytotoxicity against human hepatocytes; assay type: cell-based
[7] = target: Kappa-type opioid receptor (Homo sapiens) (UniProt P41145); assay: Binding affinity to kappa-opioid receptor at 10 uM
[8] = Metabolic stability in human hepatic microsomes assessed as compound remaining at 60 mins; assay type: ADME; conditions: liver microsomes, read-out: Stability
In short: (§1)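 Test compound incubated with liver microsomes, human or mouse according to the line (the text also calls these liver homogenates). Read-out was the percentage of parent compound remaining after 60 min.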

[9] = Metabolic stability in mouse hepatic microsomes assessed as compound remaining at 60 mins; assay type: ADME; conditions: liver microsomes, read-out: Stability; in short: as §1

Kappa-type opioid receptor (Homo sapiens), sequence (P41145 whole entry): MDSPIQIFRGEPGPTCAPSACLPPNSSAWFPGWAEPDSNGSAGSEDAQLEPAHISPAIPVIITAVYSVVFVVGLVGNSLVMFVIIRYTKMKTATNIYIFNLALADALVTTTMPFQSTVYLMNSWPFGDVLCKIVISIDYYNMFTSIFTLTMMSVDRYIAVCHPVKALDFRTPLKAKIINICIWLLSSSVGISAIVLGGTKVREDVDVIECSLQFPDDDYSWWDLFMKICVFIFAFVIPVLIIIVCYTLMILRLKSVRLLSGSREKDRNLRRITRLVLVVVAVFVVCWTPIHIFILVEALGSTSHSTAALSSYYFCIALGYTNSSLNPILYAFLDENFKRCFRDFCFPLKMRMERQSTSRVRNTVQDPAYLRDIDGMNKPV

Cc1ccnc(SCc2cc(=O)c(OC(=O)c3ccc(Cl)c([N+](=O)[O-])c3)co2)n1
Drug degradation [1]: Active

N#Cc1ccc(C(=O)Oc2coc(CSc3ncccn3)cc2=O)cc1
IC50 [2]: > 79 µM | Ratio IC50 [3]: > 12 | IC50 (Apelin receptor): 6.59 µM

O=C(Oc1coc(CSc2ncccn2)cc1=O)c1ccc([N+](=O)[O-])cc1
Activity [4]: < 70% | IC50 [2]: > 79 µM | PPB (Plasma): 99.1% | inhibition [5]: Dose-dependent effect | Stability [6]: 42.2% | Activity (Hepatocyte): > 50 µM | Activity [7]: < 50% | remaining at 1 h [8]: 4.2% | remaining at 1 h [9]: 4.9%

Cc1ccnc(S(=O)(=O)Cc2cc(=O)c(OC(=O)c3ccc(Cl)c([N+](=O)[O-])c3)co2)n1
IC50 [2]: > 79 µM | Ratio IC50 [3]: > 25 | IC50 (Apelin receptor): 3.21 µM

O=C(Oc1coc(CSc2ccccc2)cc1=O)c1ccc(Cl)c([N+](=O)[O-])c1
IC50 [2]: > 79 µM | Ratio IC50 [3]: > 8 | IC50 (Apelin receptor): 9.61 µM

O=C(Oc1coc(CSc2ccc(OC(F)(F)F)cc2)cc1=O)c1ccc(Cl)c([N+](=O)[O-])c1
IC50 [2]: > 79 µM | Ratio IC50 [3]: > 3 | IC50 (Apelin receptor): 24 µM

Cc1ccc(SCc2cc(=O)c(OC(=O)c3ccc(Cl)c([N+](=O)[O-])c3)co2)cc1
IC50 [2]: > 79 µM | Ratio IC50 [3]: > 6 | IC50 (Apelin receptor): 12.8 µM
